TMEM16A inh: TMEM16A chloride channel inhibitors, primary screen, cell-based, HTS. HEK293 TMEM16A/YFP iodide influx fluorescence, ionomycin. normalized B-score (activity score, 25-100; higher = stronger inhibition) at 10 µM. hit rate 1.2% among 310,000. AID 588511, 2011;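 active = ratio plate-corrected score three or more library SD toward inhibition, starting fluorescence score within five deviations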;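 note: score derived from kinetic fluorescence span divided by baseline fluorescence per well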
SR-BI uptake up: activators of SR-BI mediated DiI-HDL uptake, primary screen, ldlA[mSR-BI] CHO cells, DiI fluorescence; hit rate 0.096% among 320,000; 3 h; 100 = double the neutral-control signal; AID 504775, 2011; activation, % at 12.5 µM;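 active = mean replicate activation of at least 60% and every replicate at or above 60%; inconclusive = mean or all-replicate condition met, but not both; inactive = mean below 60% and not all replicates reaching 60%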
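Assay system: LDL receptor-deficient CHO ldlA cells overexpressing murine SR-BI / Medium: BSA-supplemented, HEPES-buffered Ham's F12, pH 7.4 / Probe or stimulus: DiI-labelled HDL at 10 µg/mL final / Timing: compound with DiI-HDL co-incubation, 3 h at 37 °C / Technique: bottom-read cell fluorescence after medium removal, ex 550/em 595 nm / Measure: HDL uptake via cellular fluorescence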
ANO1 activ: TMEM16A chloride channel activators or potentiators, primary screen, cell-based, HTS; HEK293 TMEM16A/YFP-H148Q/I152L, iodide quench fluorescence; active compounds read low; B-score at 10 µM; hit rate 0.3% among 340,000; AID 623877, 2012;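 active = fluorescence-ratio B-score plate-corrected deviation score at least 3 library SD below zero, with starting fluorescence score within 5 deviations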;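 note: channel opened by trigger with iodide after compound preincubation; score built on the fluorescence ratio of max minus min over baseline; more negative score means more quench and so TMEM16A activation or potentiation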
SR-BI DiI inh: inhibitors of SR-BI mediated HDL lipid uptake, primary screen, ldlA[mSR-BI] cells, fluorescence, single point | Scavenger receptor class B member 1 (Mus musculus), Q61009 | ldlA[mSR-BI] CHO cells, DiI-HDL uptake fluorescence, 3 h | inhibition, % at 12.5 µM | hit rate 0.96% among 320,000 | AID 488896, 2010;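 active = mean replicate inhibition of at least 70% and a set share of replicates each scoring 70 or more; inconclusive = meets just one of the two criteria; inactive = fails both criteria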
Kir21 inh: inhibitors of mouse Kir2.1 inward-rectifier potassium channel; Inward rectifier potassium channel 2 (Mus musculus), P35561; HEK293-Kir2.1, FluxOR thallium flux fluorescence; active compounds read low; B-score at 10 µM; hit rate 0.85% among 310,000; AID 1672, 2009;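 active = fluorescence ratio B-score at or below minus 3 SD of library scores, with starting-brightness B-score within 2 SD, cut at about -4.2 in these data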;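 note: channel flux triggered by added potassium and thallium sulfate stimulus; B-score of peak minus minimum fluorescence over baseline after thallium stimulus; more negative B-score means stronger Kir2.1 block with less thallium influx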
Target sequence (P35561 whole entry, looked up): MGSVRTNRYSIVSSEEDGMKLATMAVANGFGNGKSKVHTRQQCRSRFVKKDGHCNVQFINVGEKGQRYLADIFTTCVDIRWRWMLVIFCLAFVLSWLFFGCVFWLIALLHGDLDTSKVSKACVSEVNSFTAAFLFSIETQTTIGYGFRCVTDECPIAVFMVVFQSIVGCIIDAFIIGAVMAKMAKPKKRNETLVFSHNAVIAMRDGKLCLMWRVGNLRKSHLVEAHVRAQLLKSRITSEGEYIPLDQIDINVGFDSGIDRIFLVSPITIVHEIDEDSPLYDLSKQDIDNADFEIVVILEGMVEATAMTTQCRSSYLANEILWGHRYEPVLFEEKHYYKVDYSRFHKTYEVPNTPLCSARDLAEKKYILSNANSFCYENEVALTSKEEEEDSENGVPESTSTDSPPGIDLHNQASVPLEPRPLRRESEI
DNA FID counter: compounds displacing fluorescent DNA intercalator, primary screen, artefact control for HCV NS3 helicase inhibitor project, biochemical, FID fluorescence. DNA fluorescent intercalator displacement. inhibition, % at 7.9 µM. hit rate 0.17% among 290,000; in the data active = inhibition above about 37%;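 note: higher means more ethidium bromide displaced from hairpin DNA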
Each line names hits and unclear results; the compound was inactive in the other large screens. Most compounds without a hit are left out; they make up all but 3% or so of the library.

CC1CCN(c2nnc(-c3ccccc3)c3ccccc23)CC1	SR-BI DiI inh 84
CCN1CCN(c2cc(C)c3cc(NC(=O)c4cccc(OC)c4)ccc3n2)CC1	none (no result: SR-BI uptake up, SR-BI DiI inh)
CCCCCc1ccc(OCCOCCn2c[n+](C)c3ccccc32)c(CCCCC)c1	DNA FID counter 37 (no result: TMEM16A inh)
Cc1ccc(S(=O)(=O)N2C[C@@H]3CCCC[C@@H]3[C@@H](C)[C@H]2CC(=O)c2ccccc2)cc1	none (no result: TMEM16A inh, ANO1 activ, Kir21 inh, DNA FID counter)
CNC(=O)Nc1cccc(-c2ccnc(C)n2)c1	none
COc1cc(/C=N/Nc2nc(Nc3ccccc3)nc(-n3nc(C)cc3C)n2)cc(OC)c1OC	none
O=C1/C(=C/c2ccc(O)cc2)SC(=S)N1CC1CCCO1 (stereo unspecified)	ANO1 activ -5.1 (no result: SR-BI uptake up, SR-BI DiI inh)
Cc1nnc2sc(-c3ccc(NC(=O)CSc4ccc(Cl)cc4)cc3)nn12	none
COc1ccccc1/C=N/NC(=O)c1cccc(NC(=O)c2ccccc2C)c1	SR-BI DiI inh 74.9
CC1CCCC(NC(=O)c2nn(C)c3c2CS(=O)(=O)c2ccccc2-3)C1C (stereo unspecified)	none
Cc1cccc(C(=O)OCC(=O)NCCCc2ccccc2)c1	none
COc1ccccc1OCC(=O)Nc1nc(-c2ccc(S(=O)(=O)N3CCOCC3)cc2)cs1	SR-BI DiI inh 73.0
Cc1cc(Nc2ccccc2)nc2cc(O)ccc12	Kir21 inh -5.2
Cc1ccc(OCCOCCN(C)C)c(Cl)c1	SR-BI uptake up 64
Cc1cccc(NC(=O)CCCN2C(=O)C(c3ccccc3)Oc3cccnc32)c1C (stereo unspecified)	none
CCC(=O)Nc1cccc(NC(=S)NC(=O)c2ccccc2)c1	none
COc1ccc(-c2c(-c3cc(OC)cc(OC)c3)n(C)c3ccc(-c4ccc(N(C)C)nc4)cc23)cc1	SR-BI DiI inh 83.1 (no result: TMEM16A inh, Kir21 inh, DNA FID counter)
COc1cc(CC(=O)OCC(=O)NCc2cccs2)cc(OC)c1OC	none (no result: TMEM16A inh, Kir21 inh, DNA FID counter)
COc1ccc(-n2cc(CNCCc3nc(C)cc(C)n3)c(-c3ccccc3Cl)n2)cc1	none
Cc1cccc(C)c1OCC(=O)Nc1oc(-c2ccccc2)c(-c2ccccc2)c1C#N	SR-BI DiI inh 82
CC(Sc1nnnn1C)C(=O)Nc1nc(-c2ccc(F)c(F)c2)cs1 (stereo unspecified)	none (no result: TMEM16A inh, Kir21 inh, DNA FID counter)
O=C(O)CCc1c(C(=O)O)[nH]c2ccccc12	ANO1 activ -15.8
CCCCCc1ccc(OCCC[n+]2ccccc2)c(CCCCC)c1	DNA FID counter 45
CC(C(=O)NCCS(=O)(=O)c1ccc(Br)cc1)S(=O)(=O)c1ccc(Cl)cc1 (stereo unspecified)	none
NS(=O)(=O)c1cccc(NC(=O)COC(=O)CN2C(=O)C3CC=CCC3C2=O)c1 (stereo unspecified)	none
CCC(C)n1c(SCC(=O)N(CC)c2c(N)n(Cc3ccccc3)c(=O)[nH]c2=O)nc2ccccc2c1=O (stereo unspecified)	none (no result: TMEM16A inh, Kir21 inh, DNA FID counter)
O=C(COC(=O)CCCOc1ccccc1)NC1CCS(=O)(=O)C1 (stereo unspecified)	none (no result: DNA FID counter)
CCN(Cc1ccccc1)C(=O)CCc1nc(-c2ccc(C)cc2)no1	Kir21 inh -6.69
COc1cc(/C=C/C(=O)OCC(=O)Nc2ccc(S(=O)(=O)N3CCCC3)cc2)ccc1O	SR-BI DiI inh 82.0
Cc1ccc(NC(=O)CCc2c(C)nn(-c3ccc(N4CCOCC4)nn3)c2C)cc1C	SR-BI DiI inh 79
C=CCN(c1nc(C)cc(OC)n1)S(=O)(=O)c1ccc(C)cc1	none
Cc1cc(S(=O)(=O)N2CCN(c3c(C)cccc3C)CC2)ccc1F	none
O=C(/C=C/c1ccc2c(c1)OCO2)Nc1cccnc1	none
COC(=O)C1CCCCN1C(=O)c1cc(COc2cccc3cnccc23)on1 (stereo unspecified)	TMEM16A inh 25
CCOc1ccc(C(=O)Nc2nnc(NC(=S)Nc3ccccc3)s2)cc1	SR-BI DiI inh 84.6
Cc1ccc(NC(=O)COC(=O)CC2CCCC2)cc1F	none (no result: TMEM16A inh, Kir21 inh, DNA FID counter)
CCOc1ccccc1NC(=O)CSc1nnc(-c2cccnc2)o1	none (no result: DNA FID counter)
CC1C2(C)OC(=N)C(C#N)(C(C)O2)C1(C#N)C#N (stereo unspecified)	ANO1 activ -6.27 (no result: SR-BI uptake up, SR-BI DiI inh)
Cc1cc(C)cc(NC(=O)CCn2c(=O)c3cccn3c3ccccc32)c1	SR-BI DiI inh 81
Cc1ccc(C2(CCNCc3ccco3)CCOC(C(C)C)C2)cc1 (stereo unspecified)	Kir21 inh -4.3
CNC[C@H](Cc1ccccc1)NC[C@@H](Cc1cccc2ccccc12)NCCc1ccc(C)cc1	TMEM16A inh 100, Kir21 inh -10, DNA FID counter 37
COc1ccc(NC(=O)CCn2c(=O)c3cccn3c3ccccc32)cc1	none
O=C(Nc1ccc(F)cc1Cl)C1CCN(C(=O)Nc2ccccc2)CC1	none
COc1ccccc1OCc1ccc(C(=O)NCc2cccnc2)o1	none
O=S(=O)(N1CCCCC1)N1CCN(CC(O)COc2ccc3cc(Br)ccc3c2)CC1 (stereo unspecified)	none
Cc1cc(C)c2nc(NNC(=O)c3ccc(S(=O)(=O)N4CCCC(C)C4)cc3)sc2c1 (stereo unspecified)	SR-BI DiI inh 115
CCC(/C=N/NC(=O)c1ccccc1F)CC	none
Cc1ccc(C)c(NC(=O)Cn2ccn(-c3ccc4c(c3)OCO4)c(=O)c2=O)c1	none (no result: DNA FID counter)
O=C(CSC(=S)N1CCCC1)NCC(=O)Nc1ccccc1Br	none (no result: DNA FID counter)
CC1CN(S(=O)(=O)c2cccc(C(F)(F)F)c2)CC(C)O1 (stereo unspecified)	Kir21 inh -4.38 (no result: SR-BI uptake up, SR-BI DiI inh)
Clc1ccc2nc(N3CCNCC3)nc(-c3ccccc3)c2c1	Kir21 inh -4.86, DNA FID counter 44.1
O=C(Cn1nc(-c2ccccc2Cl)ccc1=O)Nc1ccc(Br)cc1	ANO1 activ -30.1
CC1CCCCN1S(=O)(=O)c1ccc(C(=O)N(CCCN(C)C)c2nc3ccc(Br)cc3s2)cc1 (stereo unspecified)	DNA FID counter 38
CC1(O)CC(c2ccc(Cl)cc2)=NN1C(=O)c1ccc([N+](=O)[O-])cc1 (stereo unspecified)	SR-BI DiI inh 89
Cc1ccnc(N2CCN(C(=O)CSc3nc4ccccc4nc3N3CCC(C)CC3)CC2)c1	none
CCC(=O)N(Cc1ccco1)c1nc(-c2ccc(OC)cc2)cs1	none
COc1cc(OC)cc(-c2c(-c3ccc(F)cc3)c3cc(-c4ccc5[nH]ccc5c4)ccc3n2C)c1	SR-BI DiI inh 87.6 (no result: TMEM16A inh, Kir21 inh, DNA FID counter)
C[C@H](O)Cc1cn(-c2cc3cc(C#Cc4ccsc4)ccc3oc2=O)nn1	none (no result: TMEM16A inh, Kir21 inh, DNA FID counter)
COc1cc(NC(=O)c2c(F)c(F)c(F)c(F)c2F)c(OC)cc1Cl	none
CCC(C(=O)Nc1ccccc1-c1ccccc1)c1ccccc1 (stereo unspecified)	Kir21 inh -4.9
Cc1cccc(CNS(=O)(=O)c2csc(C(N)=O)c2)c1	none

Screening results from PubChem BioAssay.
